Results as given in PubChem BioAssay.
Records with an inconclusive call do not appear.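 How the source made its calls, unless noted: active means viability increase at or above a cutoff of the median across tested compounds plus 3 SD (cut at about 8.5% in these data, passing the limit was not always enough); inconclusive means some gains above the cutoff, reason not given; inactive means the rest.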

How the values were obtained:
[1] = S. cerevisiae growth inhibition in permissive medium (OD615), pilot counter-assay for S. cerevisiae lifespan shortening project, permissive growth control (AID 705;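 active means growth inhibition above 25% in both replicates, a cutoff set 3 SD above the mean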); conditions: OD615, 24 h, at 10 µM, active compounds read high
How it was run: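 System: engineered DeaD yeast; Medium: permissive raffinose/galactose medium; Compound dosing: 10 µM single dose, 0.25% DMSO; Incubation: 4 h cell pre-growth, 24 h exposure at 30 °C; Technique: OD at 615 nm; Evaluation: growth inhibition from lowered OD615 after 24 h.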

[2] = S. cerevisiae growth inhibition in restrictive medium, OD615, pilot screen, restrictive growth control, yeast lifespan reduction project (AID 706;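 active means growth inhibition above a set limit, 3 SD over mean compound inhibition, in both replicates, cut at about 43% in these data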;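 further: modified DeaD lifespan yeast strain shifted to restrictive glucose medium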); conditions: OD615, 48 h, at 10 µM, active compounds read high
How it was run: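 Material: modified S. cerevisiae; buffer or medium: CSMM-D glucose medium; doses: one concentration, 10 µM final, 0.25% DMSO; incubation: 48 h compound exposure at 30 °C; detection: optical density at 615 nm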

[3] = doxorubicin toxicity protection in MRP-1 cells – H69AR cells, CellTiter-Glo, duplicate, MRP-1 activator project, pilot screen (AID 807); conditions: H69AR viability with doxorubicin, CellTiter-Glo luminescence; at 10 µM; active compounds read high;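 further: compound pretreatment 18-22 h then 72 h combined with doxorubicin; 0% = doxorubicin alone and 100% = vehicle without doxorubicin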
[4] = viability of HCT116 without oncogenic beta-catenin – human colon tumor cells, pilot screen (AID 823;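 active means cell viability at or below a set limit in both duplicate runs, the limit being the all-compound median minus 4 SD, cut at about 23% in these data, passing the limit was not always enough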;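 further: 0% = wells killed by 20 µM Hyamine and 100% = untreated DMSO cell wells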); conditions: HCT116 beta-catenin knockout viability, CellTiter-Glo, 60 h; at 10 µM; active compounds read low
[5] = viability of PTEN-null HCT116 cells – cell-based, HCT116 clonal line, CellTiter-Glo, pilot screen (AID 824;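 active means viability at or below 27.92% in each of two runs, the all-compound median minus 4 SD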;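 further: 0% = 20 µM Hyamine control and 100% = vehicle cell control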); conditions: HCT116 PTEN-deleted viability, 60 h, at 10 µM, active compounds read low
[6] = RAM pathway blockade in budding yeast – dse1pr::URA3 reporter, 5-FOA selection, pilot screen (AID 869;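 active means inhibition over a set limit, the all-compound mean plus 3 SD, in both replicate runs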;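 further: 0% = DMSO wells with no growth and 100% = 10 µM 1-NA-PP1 with full growth; RAM network block rescues cells from 5-FOA so hits raise OD615 growth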); conditions: S. cerevisiae dse1pr::URA3 5-FOA growth, OD615, 2 d; at 10 µM; active compounds read high; strain carries analog-sensitive mutant Cbk1 kinase
[7] = RAM signaling pathway blockade in yeast – S. cerevisiae, Pdr1DBD-CYC8 efflux-inhibited sensitized strain, primary screen (AID 1298;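 active means RAM network inhibition above 8.4% in each of two replicates, 3 SD over the compound average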;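 further: 0% = DMSO untreated cells without growth and 100% = 10 µM 1-NA-PP1 full growth; higher means more yeast growth rescued from 5-FOA killing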); conditions: S. cerevisiae cbk1-as DSE1-URA3 strain, 5-FOA growth OD615, 2 d; at 50 µM; active compounds read high

CCC(=O)c1ccc(CCCCCC(=O)O)s1
inactive: growth inhibition [1] 4.35% | growth inhibition [2] -7.41% | viability increase [3] -0.1% | viability [4] 98.2% | viability [5] 98.7% | inhibition [6] 1.34% | RAM network inhibition [7] 3.2%

CC(C)(C)NC(=O)Cn1c(=O)oc2cc(S(=O)(=O)N3CCc4ccccc43)ccc21
inactive: growth inhibition [1] 0.45% | growth inhibition [2] -12.1% | viability increase [3] -3.16% | viability [4] 90% | viability [5] 89.5% | inhibition [6] 0.05% | RAM network inhibition [7] 7.21%

Cc1ccc(OCCNC(=O)c2ccco2)cc1C
inactive: growth inhibition [1] 0.475% | growth inhibition [2] -5.61% | viability increase [3] -1.46% | viability [4] 102% | viability [5] 101% | inhibition [6] 1.63% | RAM network inhibition [7] -1.46%

O=C(CNS(=O)(=O)c1cccc2nsnc12)NC1CCCCC1
inactive: growth inhibition [1] -8.49% | growth inhibition [2] -16.5% | viability increase [3] -1.47% | viability [4] 96.2% | viability [5] 92.3% | inhibition [6] 1.06% | RAM network inhibition [7] 1.3%

Cc1ccc(S(=O)(=O)N2CCC(C(=O)N[C@@H](C)C(=O)NC3CCCCC3)CC2)cc1
inactive: growth inhibition [1] -10.2% | growth inhibition [2] -17.1% | viability increase [3] 3.71% | viability [4] 97.7% | viability [5] 99.8% | inhibition [6] 2.49% | RAM network inhibition [7] 4.41%

Cn1c(=O)c2c(SC3CCCC3)nc(C3CC3)nc2n(C)c1=O
inactive: growth inhibition [1] 3.3% | growth inhibition [2] -9.07% | viability increase [3] 1.43% | viability [4] 91% | viability [5] 86.3% | inhibition [6] 2.54% | RAM network inhibition [7] 2.78%

CCSc1nnc(-c2ccc(Cl)cc2Cl)o1
inactive: growth inhibition [1] -10.3% | growth inhibition [2] -5.92% | viability increase [3] -5.13% | viability [4] 83.5% | viability [5] 85.4% | inhibition [6] 1.65% | RAM network inhibition [7] 2.2%

O=C(CSc1nnc(-c2ccccc2Cl)o1)N1CCCCC1
inactive: growth inhibition [1] -8.71% | growth inhibition [2] 7.85% | viability increase [3] 1.04% | viability [4] 95.1% | viability [5] 97.6% | inhibition [6] 0.32% | RAM network inhibition [7] 0.36%

COc1cc(S(=O)(=O)NCc2ccc3c(c2)OCO3)ccc1Cl
inactive: growth inhibition [1] -10.5% | growth inhibition [2] -15.1% | viability increase [3] -2.38% | viability [4] 97.3% | viability [5] 95.5% | inhibition [6] 1.69% | RAM network inhibition [7] 0.82%

Cc1ccc(C(=O)Nc2ccc(S(=O)(=O)N3CCN(C)CC3)cc2)o1
inactive: growth inhibition [1] -8.11% | growth inhibition [2] -0.785% | viability increase [3] -0.32% | viability [4] 104% | viability [5] 103% | inhibition [6] 1.32% | RAM network inhibition [7] 3.17%

CCOc1cccc(=O)c2c(C)n(Cc3ccco3)c(C)c12
inactive: growth inhibition [1] -12.4% | growth inhibition [2] -8% | viability increase [3] -3.8% | viability [4] 92.1% | viability [5] 84.9% | inhibition [6] 0.975% | RAM network inhibition [7] -0.46%

CCOc1ccc(NC(=O)N(CCN(C)C)C(C)c2ccncc2)cc1 (configuration not stated)
inactive: growth inhibition [1] 2.97% | growth inhibition [2] 4.26% | viability increase [3] -1.59% | viability [4] 85.6% | viability [5] 90.2% | inhibition [6] 1.05% | RAM network inhibition [7] 1.38%

Cc1c(C(=O)NCc2ccccn2)sc2nc(-c3ccccc3)cn12
inactive: growth inhibition [1] 6.98% | growth inhibition [2] 13.1% | viability increase [3] 0.68% | viability [4] 112% | viability [5] 101% | inhibition [6] 0.91% | RAM network inhibition [7] 0.57%

COCCCNc1ncnc2nc[nH]c12
inactive: growth inhibition [1] 4.6% | growth inhibition [2] -1.01% | viability increase [3] 1.43% | viability [4] 104% | viability [5] 104% | inhibition [6] 0.885% | RAM network inhibition [7] 1.74%

COc1ccc2[nH]cc(CCNC(=O)C3CCCNC3=O)c2c1 (configuration not stated)
inactive: growth inhibition [1] -14.6% | growth inhibition [2] -16.5% | viability increase [3] -1.57% | viability [4] 104% | viability [5] 102% | inhibition [6] 0.15% | RAM network inhibition [7] 2.98%

CSc1cccc(NC(=O)CN(c2ccc(C)cc2C)S(C)(=O)=O)c1
inactive: growth inhibition [1] -12.5% | growth inhibition [2] -9.39% | viability increase [3] -1.07% | viability [4] 76.8% | viability [5] 67.8% | inhibition [6] 1.02% | RAM network inhibition [7] 2.43%
